Key:
[1] = substrate: CC(C)CCCC(C)CCCC(C)CCCC(C)CCC12OC1(C)C(=O)c1ccccc1C2=O; assay: (§1) Vmax value at Vitamin K epoxide reductase
Method in brief: (§2)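 Analogues served as alternative substrates in place of vitamin K1 epoxide for beef liver microsomal reductase (0.02% Emulgen 911, DTT), at 10–100 μM (12 levels). Km and Vmax came from rates of quinone product formation, not from substrate consumption. They were reported only where the quinone product was stable to DTT.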

[2] = substrate: C/C(=C\C(O)C12OC1(C)C(=O)c1ccccc1C2=O)CCCC(C)CCCC(C)CCCC(C)C; assay: as §1; method in brief: as §2
[3] = substrate: C/C(=C\CC12OC1(CF)C(=O)c1ccccc1C2=O)CCCC(C)CCCC(C)CCCC(C)C; assay: as §1; method in brief: as §2
[4] = substrate: CC(C)CCCC(C)CCCC(C)CCCC(C)/C=C/C12OC1(C)C(=O)c1ccccc1C2=O; assay: as §1; method in brief: as §2
[5] = substrate: CC(C)CCCC(C)CCCC(C)CCCC(C)CC(O)C12OC1(C)C(=O)c1ccccc1C2=O; assay: as §1; method in brief: as §2
[6] = substrate: C/C(=C\CC12OC1(CO)C(=O)c1ccccc1C2=O)CCCC(C)CCCC(C)CCCC(C)C; assay: as §1; method in brief: as §2
[7] = substrate: C/C(=C\CC12OC1(C)C(=O)c1ccccc1C2=O)CCCC(C)CCCC(C)CCCC(C)C; assay: as §1; method in brief: as §2
[8] = substrate: CC(C)CCCC(C)CCCC(C)CCCC(C)CCC12OC1(C)C(=O)c1ccccc1C2=O; assay: (§3) Km value at Vitamin K epoxide reductase; method in brief: as §2
[9] = substrate: C/C(=C\C(O)C12OC1(C)C(=O)c1ccccc1C2=O)CCCC(C)CCCC(C)CCCC(C)C; assay: as §3; method in brief: as §2
[10] = substrate: C/C(=C\CC12OC1(CF)C(=O)c1ccccc1C2=O)CCCC(C)CCCC(C)CCCC(C)C; assay: as §3; method in brief: as §2
[11] = substrate: CC(C)CCCC(C)CCCC(C)CCCC(C)/C=C/C12OC1(C)C(=O)c1ccccc1C2=O; assay: as §3; method in brief: as §2
[12] = substrate: CC(C)CCCC(C)CCCC(C)CCCC(C)CC(O)C12OC1(C)C(=O)c1ccccc1C2=O; assay: as §3; method in brief: as §2
[13] = substrate: C/C(=C\CC12OC1(CO)C(=O)c1ccccc1C2=O)CCCC(C)CCCC(C)CCCC(C)C; assay: as §3; method in brief: as §2
[14] = substrate: C/C(=C\CC12OC1(C)C(=O)c1ccccc1C2=O)CCCC(C)CCCC(C)CCCC(C)C; assay: as §3; method in brief: as §2

B1: Vitamin K epoxide reductase complex subunit 1 (Bos taurus), Q6B4J2 (protein)
chain: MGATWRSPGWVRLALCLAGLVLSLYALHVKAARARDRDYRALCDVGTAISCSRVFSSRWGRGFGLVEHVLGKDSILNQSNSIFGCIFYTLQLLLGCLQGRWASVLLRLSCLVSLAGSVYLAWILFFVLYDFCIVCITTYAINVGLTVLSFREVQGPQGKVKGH
With B1 the Vmax [1] was 2.1 pmol/s/mg, the Vmax [2] was 2.4 pmol/s/mg and the Vmax [3] was 4 pmol/s/mg. The Vmax [4] was 2 pmol/s/mg, the Vmax [5] was 1.6 pmol/s/mg and the Vmax [6] was 3.4 pmol/s/mg. It also gave a Vmax [7] of 2.9 pmol/s/mg, a Km [8] of 30 µM and a Km [9] of 25 µM. It also gave a Km [10] of 20 µM, a Km [11] of 68 µM and a Km [12] of 34 µM. For the same protein, the Km [13] was 10 µM and the Km [14] was 18 µM.

Source: ChEMBL document CHEMBL1124804, “Substituted vitamin K epoxide analogues. New competitive inhibitors and substrates of vitamin K1 epoxide reductase” (J Med Chem, 1990)
